Only some compounds are listed: those with a hit (about 4.1% of all), similar ones and a draw of the others.
Autophagy mod: alters autophagy in cells; MEF GFP-LC3 puncta imaging; test concentration mostly 10 µM; calls only at 10 µM (by protocol); actives 0.98% (n = 190,000); AID 463193;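 active = percentage of spot-positive cells more than 3 SD above its plate mean, without a fluorescence outlier flag or 80% toxicity; inconclusive = no clear call, values can overlap the other calls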;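 note: spot-positive cell cutoff set from DMSO-treated cells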
Redox H2O2 prof: compounds producing H2O2 with reducing agent – biochemical, NIH compound library profiling, artefact control for MLSCN library redox annotation, primary screen; DTT-dependent redox cycling H2O2, phenol red/HRP absorbance; 100% = 100 µM peroxide control, 0% = buffer; activation, % at 10 µM; actives 0.03% (n = 200,000); AID 878;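 active = activation of at least 50% relative to the plate's high and low controls in the primary single-dose screen; inactive = activation below 50%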;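 note: compound incubated with DTT at 0.8 mM final as the reducing agent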
ROMK mod: human ROMK K+ channel modulation, primary screen | P48048 | Tet-inducible ROMK, thallium flux fluorescence; actives lie on both sides | B-score at 10 µM | actives 2% (n = 130,000) | AID 1918;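 active = signal ratio slope over the read window, or its plate-corrected B-score, at least 3 SD from the plate mean, either direction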;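 note: B-score of the F/F0 ratio slope over 7 to 12 s after thallium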
Target sequence (P48048 whole entry, looked up): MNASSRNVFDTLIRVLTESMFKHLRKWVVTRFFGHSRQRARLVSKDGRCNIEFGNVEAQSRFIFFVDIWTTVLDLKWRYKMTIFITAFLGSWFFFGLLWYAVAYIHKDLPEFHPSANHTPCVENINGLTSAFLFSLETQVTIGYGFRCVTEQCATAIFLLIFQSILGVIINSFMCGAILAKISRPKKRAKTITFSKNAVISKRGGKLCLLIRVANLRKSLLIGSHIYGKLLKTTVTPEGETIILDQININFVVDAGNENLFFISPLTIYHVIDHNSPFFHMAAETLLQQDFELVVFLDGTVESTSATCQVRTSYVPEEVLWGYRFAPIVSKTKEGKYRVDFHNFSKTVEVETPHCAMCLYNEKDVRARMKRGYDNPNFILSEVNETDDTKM
KCC2 mod: modulates chloride dependent transport by human KCC2. AID 1456. B-score of Tl+ flux slope (higher = more flux/activation; lower = inhibition) at 10 µM. actives 2.2% (n = 190,000). Q9H2X9. KCC2 cells, thallium flux FluoZin-2 fluorescence;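 active = thallium flux slope and its plate-corrected score both differing from the plate sample mean at a set confidence after two filtering rounds, in either direction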;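 note: slope of fluorescence scaled to starting intensity during 10 to 20 s after thallium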
Dynein transport: blocks dynein driven cargo transport along microtubules; z-score, hits read low; AID 1381; 3617.4 mouse cells, GR-EGFP nuclear translocation imaging; test concentration mostly 20 µM; stimulated with dexamethasone, 1 µM; hits give low values; actives 0.47% (n = 220,000);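 active = plate z-score of nuclear minus cytoplasmic receptor signal below a set negative limit, without overly bright fluorescence or cell loss, cut at about -3.5 in these data, passing the limit was not always enough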;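 note: z-score of nuclear minus cytoplasmic ring GR-EGFP intensity difference per well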
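Buffer or medium: Induction medium lacking tetracycline, stripped serum | Also added: Dexamethasone agonist, 1.0 µM final, for 30 min | Timing: 48 h induction, 1 h compound, 30 min dex at 37 °C | Detection: Formaldehyde fixation, Hoechst nuclear stain, 10x automated fluorescence imaging | Measure: Nuclear versus cytoplasmic GR-EGFP signal, averaged per well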
KCC2 secondary: confirmation of human KCC2 transport modulators. actives 15% (n = 3,700). shares compounds with KCC2 mod. HEK293-KCC2, thallium flux, FluoZin2 fluorescence; hits give high values. normalised thallium flux (F/F0 slope) at 10 µM;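 active = thallium flux slope above the same plate's solvent-only control mean plus 3 SD; inconclusive = the two replicate wells disagree; inactive = no significant difference from solvent-only control wells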
KCC2 bumet counter: thallium flux persisting under bumetanide in KCC2 cells, counter-screen secondary assay. normalized thallium flux at 10 µM. AID 1714. HEK293-KCC2 + bumetanide/ouabain, thallium flux FluoZin2; hits give high values. actives 49% (n = 3,700). shares compounds with KCC2 mod;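 active = thallium entry rate above the same plate's blocked-transporter control wells by more than 3 SD; inconclusive = the two repeat wells disagree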;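 note: raw slope of fluorescence over initial fluorescence between 10 and 20 s after thallium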
KCC2 secondary2: confirmation of human KCC2 transport modulators. normalized thallium flux at 10 µM. actives 23% (n = 3,700). AID 1715. HEK293-KCC2, thallium flux FluoZin2 fluorescence; actives lie on both sides; F/F0 rise rate, 10–20 s post-thallium. shares compounds with KCC2 mod;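 active = thallium flux slope more than 3 SD above or below the plate's solvent-only control mean, mostly below; inconclusive = the two repeat wells disagreed; inactive = no significant shift from solvent-only controls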;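 note: raw slope with 0.1% DMSO as baseline and bumetanide as block control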
HEK counter1: acts in parental HEK cells, KCC2 counter-screen; shares compounds with KCC2 mod; HEK293 parental cells, thallium flux FluoZin2, ouabain; baseline-ratio fluorescence slope, 10–20 s after thallium; thallium flux rate (normalised fluorescence) at 10 µM; actives 46% (n = 3,700);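 active = thallium flux rate significantly above the same plate's solvent-only control wells, beyond their mean plus 3 SD; inconclusive = the two replicate wells gave conflicting results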
KCC2 retest ouab: confirmation of human KCC2 modulators with ouabain | HEK293-KCC2, thallium flux FluoZin2 fluorescence; bidirectional: low = inhibitor, high = activator | actives 48% (n = 3,700) | shares compounds with KCC2 mod | raw Tl+ flux slope (below DMSO = inhibition, above = activation) at 10 µM;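 active = thallium flux slope beyond 3 SD from same-plate DMSO control mean in most replicates, usually higher, sometimes lower; inconclusive = repeat tests gave conflicting results; inactive = no significant difference from controls in most replicates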;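 note: slope of initial-normalized fluorescence between seconds 10 and 20 after thallium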
HEK counter2: counter-screen for KCC2 modulators: effect in parental HEK293 cells; AID 1718; thallium flux FluoZin-2 fluorescence slope; actives 33% (n = 3,700); shares compounds with KCC2 mod; thallium flux slope at 10 µM;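 active = thallium flux slope above the same plate's solvent-control mean plus 3 SD in both duplicate wells; inconclusive = duplicate wells that disagreed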;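 note: run without ouabain in cells lacking the KCC2 cotransporter; slope of fluorescence scaled to its starting value between 10 and 20 s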
An asterisk follows results filed as active; i = inactive; ? = inconclusive; / = no result given; + = active, no number.

SMILES	Autophagy mod	Redox H2O2 prof	ROMK mod	KCC2 mod	Dynein transport	KCC2 secondary	KCC2 bumet counter	KCC2 secondary2	HEK counter1	KCC2 retest ouab	HEK counter2
CCN(CC(=O)Nc1cc(Cl)ccc1OC)CC(=O)NC1CCS(=O)(=O)C1 (stereo unspecified)	/	/	/	/	0.341	/	/	/	/	/	/
Cc1cccc(C(=O)c2c[nH]cc2-c2ccccc2)c1	i	0.0	0.0555	1.21	-0.0481	/	/	/	/	/	/
Cc1ccc(S(=O)(=O)NCCNC(=O)N2CCOCC2)cc1	i	0.4	0.529	0.373	0.941	/	/	/	/	/	/
O=C(COc1cccc(Br)c1)NN=C1c2ccccc2-c2ccccc21	i	0.6	/	1.49	0.833	/	/	/	/	/	/
Cn1c(NCC2CCCO2)nc2c1c(=O)n(Cc1ccccc1)c(=O)n2C (stereo unspecified)	i	-1.2	0.256	/	-0.126	/	/	/	/	/	/
CCN(Cc1ccccc1)C(=O)c1cc(COc2c(F)cccc2F)on1	/	/	/	-4.68*	0.481	0.00613	0.00452	0.0314	0.00659	0.0143*	?
Cc1nn(C)c(C)c1/C=C1/SC(=S)NC1=O	i	-0.9	-0.548	-4.01*	0.376	0.0102	0.00556	0.0264*	0.00788	0.0138*	0.0109
Cc1ccc(-c2ccc(/C=N/NC(=O)c3ccccc3O)o2)cc1	/	/	0.351	61.4*	0.377	0.0197*	0.0794*	0.0365	0.0406*	0.0565*	0.0148*
CC(CCc1ccccc1)NC(=O)COC(=O)c1cccc2ccccc12 (stereo unspecified)	i	-0.5	0.0422	-3.49	-0.527	/	/	/	/	/	/
CCOC(=O)c1ccc(Oc2nc(OC)cc(OC)n2)cc1	i	-2.5	0.123	-0.072	1.03	/	/	/	/	/	/
COc1cc(/C=C/C(=O)OCC(=O)NCc2cccs2)ccc1OCC#N	i	0.0	1.34	0.112	-0.808	/	/	/	/	/	/
Cc1noc(C)c1S(=O)(=O)Nc1ccc(C(=O)NC2CCCCCC2)cc1	i	0.9	0.557	-4.21*	-0.586	?	0.00651	0.0318	0.00795	0.0225	0.0109
Cc1ccc(S(=O)(=O)N(C)c2ccc(C(=O)N3CCc4ccccc4C3)cc2)cc1	i	-0.3	-0.328	-4.75*	-0.024	0.0144	0.00392	0.0236*	?	0.0126*	0.00948
CCn1c(=O)n(CC)c2cc(S(=O)(=O)N3CCC(c4ccccc4)CC3)ccc21	i	3.3	-2.51	/	-0.235	0.00617	0.00469	0.0245*	0.00705	0.0169*	0.0102
COc1ccc(/C=C2\CCc3ccccc3C2=O)cc1CN1CCOCC1	/	/	/	-5.05*	-0.717	?	?	0.0231*	0.00724	?	0.0104
Cc1ccc2nc3c(cc2c1)c(NC(=O)c1ccccn1)nn3CC(C)C	i	0.6	/	/	-0.481	/	/	/	/	/	/
Cc1cc(C)n(-c2nc3sc4c(c3c(=O)[nH]2)CCCC4)n1	+	0.3	2.07	41.7*	0.433	0.00831	0.1*	0.0984*	0.103*	0.0886*	0.0688*
Cc1ccc([N+](=O)[O-])c(NC2OC(CO)C(O)C2O)c1 (stereo unspecified)	i	0.6	0.948	-0.243	-0.352	/	/	/	/	/	/
Cc1c(N=C2Nc3cccc4cccc2c34)c(=O)n(-c2ccccc2)n1C	i	-2.8	/	-2.9*	1.53	?	0.0051	0.0258*	0.00843	0.0162*	0.00978
O=C(O)c1ccc(C2CCCCC2)cn1	i	1.0	0.01	8.28*	-0.575	0.0109	0.00889*	0.0304	0.00765	0.019	0.0104
CCOC(=O)C1(Cc2ccccc2C)CCCN(C(=O)CCc2cccnc2)C1 (stereo unspecified)	i	0.0	0.257	-0.129	-1.04	/	/	/	/	/	/
S=c1nccc(-c2ccc3c(c2)CCO3)[nH]1	/	/	0.206	4.6*	-1.78	0.0186	0.0106*	0.0327	0.013*	0.0209*	0.0157*
COc1ccccc1/C(C)=N/NC(=S)NCc1ccccc1	i	-0.2	-0.426	6.88*	-0.759	0.00669	0.0155*	0.0315	0.0152*	?	0.014*
c1ccc(CN2CCC(N3CCN(Cc4ccc5c(c4)OCO5)CC3)CC2)cc1	/	/	/	0.00119	0.239	/	/	/	/	/	/
COc1ccccc1-c1nnc(SCC(=O)O)n1-c1ccc(C)cc1	i	1.4	-0.0377	0.19	-1.33	/	/	/	/	/	/
SMILES	Autophagy mod	Redox H2O2 prof	ROMK mod	KCC2 mod	Dynein transport	KCC2 secondary	KCC2 bumet counter	KCC2 secondary2	HEK counter1	KCC2 retest ouab	HEK counter2
CCOc1ccc(CCNC(=O)c2cc3sccc3n2C)cc1OCC	i	0.2	0.41	3.88*	-1.29	0.00737	0.00412	?	?	0.0172	0.00941
COc1ccc(/C=C(/Sc2nnc(-c3ccc(Cl)cc3)o2)C(=O)O)cc1	i	-2.1	0.483	-0.804	-0.408	/	/	/	/	/	/
Cc1onc(-c2c(Cl)cccc2Cl)c1C(=O)N=C(N)N1CCOCC1	/	/	/	/	-0.628	/	/	/	/	/	/
Cc1ccc(-c2ccc(/C=N/NC(N)=S)o2)cc1	/	/	/	5.05*	0.329	0.00617	0.0122*	0.0328	0.0104*	?	?
COc1ccc(-c2nn(CCC(=O)O)cc2/C=C/C(=O)O)cc1[N+](=O)[O-]	i	-0.2	-0.0978	0.0452	1.21	/	/	/	/	/	/
Cc1onc(C(=O)NN)c1C(=O)Nc1ncc(C(F)(F)F)cc1Cl	i	-0.8	-0.176	0.639	0.0433	/	/	/	/	/	/
CC1Cc2ccccc2N1C(=O)CO/N=C/c1ccccc1OC(F)F (stereo unspecified)	i	0.3	/	-5.58*	-0.469	0.00616	?	0.0232*	?	0.0134*	0.0103
OCc1ccccc1OCCOc1ccc(Cl)c2cccnc12	i	2.3	-0.776	-2.19	-0.786	/	/	/	/	/	/
CC(C)(C)C(=O)Nc1cccc(-c2cc(-c3c(Cl)cccc3Cl)no2)c1	/	/	/	-1.27	0.0464	/	/	/	/	/	/
CCOc1ccc(/C=C2\SC(=S)N(N3C(=O)C4CC4C3=O)C2=O)cc1 (stereo unspecified)	i	-1.8	0.577	0.539	-0.202	/	/	/	/	/	/
COC(=O)c1n[nH]c2ccccc12	i	-1.3	-0.0326	/	-0.0258	/	/	/	/	/	/
O=c1oc2ccccc2c(Nc2ccccc2O)c1[N+](=O)[O-]	i	-0.5	-0.227	-1.87	-0.108	/	/	/	/	/	/

Assay outcomes (PubChem BioAssay)
